Laboratory results from paper PMC2952073 (Bioorganic & medicinal chemistry, 2010).
Each block holds one compound with its values, some of them ahead of it.

Key:
[1] = test system: endogenous Gli in Rh30 cells; assay: Gli-mediated transcription reporter assay in Rh30 cells; format: cell-based
How it was run: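 Rh30 cells seeded at 3×10^5 per dish in RPMI-1640 with 10% FBS (37 °C, 5% CO2); after 24 h (~70% confluence) transfected with GliLuc-BS (500 ng/mL) and pRL-CMV (2.5 ng/mL) using Fugene6. Replated into 96-well plates 6 h post-transfection; 18 h later exposed to test compound or DMSO for 24 h. Lysed cells read by dual luciferase as firefly/Renilla ratio.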

medulloblastoma [2] = conditions: mouse model in which SuFu is inactivated; cited from earlier work
bone development = conditions: young mice; cited from earlier work
medulloblastoma [3] = conditions: mouse model in which Ptch1 is inactivated; cited from earlier work
[4] = test system: Gli1-mediated transcription (human full-length Gli1); assay: Gli-Luc reporter assay in C3H10T1/2 cells transfected with Gli1; format: cell-based; conditions: for inhibition of Gli1-mediated transcription (Gli-Luc), relative potency in words: Gli1-transfected C3H10T1/2 cells, 10 µM or 20 µM, 24 h
[5] = test system: Hh signal-mediated alkaline phosphatase; assay: Hh signal-mediated alkaline phosphatase induction in C3H10T1/2 cells; format: cell-based, mouse; conditions: osteoblastic differentiation marker
[6] = test system: Histone deacetylase (HDAC); assay: HDAC inhibition; format: biochemical; conditions: up to 40 µM; data not shown
[7] = Microsomal stability assay; format: in vitro ADME; conditions: CD-1 female mouse liver microsomes, 37°C
[8] = test system: Gli1-target genes in Rh30 cells; assay: Real-time RT-PCR of Gli1-target genes in Rh30 cells; format: cell-based; conditions: 24 h after addition

Structure (SMILES): COc1cc(OC)cc(C(=O)Nc2ccc(Cl)c(-c3nc4ccc(N(C)C)cc4[nH]3)c2)c1 [HhAntag]
- Gli-Luc inhibition in Rh30 cells, in words ([1]; concentration as high as 40 µM): almost no Gli-Luc inhibition
- efficacy (medulloblastoma [2]): not to be effective
- effect on bone development (bone development): permanent defects in bone development
- effect on medulloblastoma (medulloblastoma [3]): eliminate medulloblastoma

Structure (SMILES): CC(CNC(=O)c1cccc2cc[nH]c12)c1cccc(C(=O)c2ccccc2)c1 (stereo not shown) [compound 31, N-(2-(3-Benzoylphenyl)propyl)-1H-indole-7-carboxamide]
- inhibition of Gli1-mediated transcription (Gli-Luc), relative potency in words [4]: decreased the potency

Structure (SMILES): CC(CNC(=O)Cc1ccc2[nH]ccc2c1)c1cccc(C(=O)c2ccccc2)c1 (stereo not shown) [compound 25, N-(2-(3-Benzoylphenyl)propyl)-2-(1H-indol-5-yl)acetamide]
- inhibition of Gli1-mediated transcription (Gli-Luc), relative potency in words [4]: only weak activity

- IC50 ([4]; Homo sapiens, C3H 10T1/2, 24 h, read-out: IC50, Gli-Luc signal in Gli1-transfected C3H10T1/2 cells): ~20 µM
Structure (SMILES): CN(C)c1ccccc1CN1CCCN(Cc2ccccc2N(C)C)C1c1ccncc1 [GANT61, reference compound]

- HDAC inhibition [6]: do not inhibit
Structure (SMILES): CCCN(C(=O)C(C)c1cccc(C(=O)c2ccccc2)c1)c1ccc2[nH]ccc2c1 (stereo not shown) [compound 42, 2-(3-Benzoylphenyl)-N-(1H-indol-5-yl)-N-propylpropanamide]
- Gli-Luc inhibition in Rh30 cells, in words ([1]; 10 µM or 20 µM, 24 h): inhibition with similar or slightly weaker potency
- inhibitory effect in inducing Hh signal-mediated alkaline phosphatase [5]: much smaller than that of HhAntag

Structure (SMILES): CCCN(Cc1ccc2[nH]ccc2c1)C(=O)C(C)c1cccc(C(=O)c2ccccc2)c1 (stereo not shown) [compound 44, N-((1H-Indol-5-yl)methyl)-2-(3-benzoylphenyl)-N-propylpropanamide]
- inhibition of Gli1-mediated transcription (Gli-Luc), relative potency in words [4]: weaker potency than 42

Structure (SMILES): CC(C(=O)NCCc1ccc2[nH]ccc2c1)c1cccc(C(=O)c2ccccc2)c1 (stereo not shown) [compound 20, N-(2-(1H-Indol-5-yl)ethyl)-2-(3-benzoylphenyl)propanamide]
- inhibition of Gli1-mediated transcription (Gli-Luc), relative potency in words [4]: much weaker activity than 5

- stability in mouse liver microsomes, in words [7]: much more stable than 5 and 6
- HDAC inhibition [6]: do not inhibit
Structure (SMILES): CCCN(C(=O)C(C)c1cccc(C(=O)c2ccccc2)c1)c1ccc2cc[nH]c2c1 (stereo not shown) [compound 33, 2-(3-Benzoylphenyl)-N-(1H-indol-6-yl)-N-propylpropanamide]
- Gli-Luc inhibition in Rh30 cells, in words ([1]; 10 µM or 20 µM, 24 h): inhibition with similar or slightly weaker potency
- expression of Gli1-target genes in Rh30 cells (RT-PCR) [8]: inhibits expression of Gli1-target genes
- inhibitory effect in inducing Hh signal-mediated alkaline phosphatase [5]: much smaller than that of HhAntag

Structure (SMILES): CC(CNC(=O)c1c[nH]c2ccccc12)c1cccc(C(=O)c2ccccc2)c1 (stereo not shown) [compound 29, N-(2-(3-Benzoylphenyl)propyl)-1H-indole-3-carboxamide]
- inhibition of Gli1-mediated transcription (Gli-Luc), relative potency in words [4]: equipotent inhibitors

Structure (SMILES): CC(C(=O)N(C)c1ccc2cc[nH]c2c1)c1cccc(C(=O)c2ccccc2)c1 (stereo not shown) [compound 32, 2-(3-Benzoylphenyl)-N-(1H-indol-6-yl)-N-methylpropanamide]
- inhibition of Gli1-mediated transcription (Gli-Luc), relative potency in words [4]: Little improvement

Structure (SMILES): CC(C(=O)Nc1ccc2[nH]ccc2c1)c1cccc(C(=O)c2ccccc2)c1 (stereo not shown) [compound 22, 2-(3-Benzoylphenyl)-N-(1H-indol-5-yl)propanamide]
- inhibition of Gli1-mediated transcription (Gli-Luc), relative potency in words [4]: higher activity than 20

- time to complete consumption in mouse liver microsomes [7]: less than 1 h
- HDAC inhibition [6]: do not inhibit
Structure (SMILES): CCCN(CCc1ccc(O)cc1)C(=O)C(C)c1cccc(C(=O)c2ccccc2)c1 (stereo not shown) [compound 6]

Structure (SMILES): CCCC(C)(C(=O)Nc1ccc2cc[nH]c2c1)c1cccc(C(=O)c2ccccc2)c1 (stereo not shown) [compound 40, 2-(3-Benzoylphenyl)-N-(1H-indol-6-yl)-2-methylpentanamide]
- inhibition of Gli1-mediated transcription (Gli-Luc), relative potency in words [4]: did not increase potency

Structure (SMILES): CCCN(C(=O)C(C)c1cccc(C(=O)c2ccccc2)c1)c1cccc2[nH]ccc12 (stereo not shown) [compound 43, 2-(3-Benzoylphenyl)-N-(1H-indol-4-yl)-N-propylpropanamide]
- inhibition of Gli1-mediated transcription (Gli-Luc), relative potency in words [4]: equipotent to 33

Structure (SMILES): CC(C(=O)NCc1ccc2[nH]ccc2c1)c1cccc(C(=O)c2ccccc2)c1 (stereo not shown) [compound 21, N-((1H-Indol-5-yl)methyl)-2-(3-benzoylphenyl)propanamide]
- inhibition of Gli1-mediated transcription (Gli-Luc), relative potency in words [4]: higher activity than 20

- stability in mouse liver microsomes, in words [7]: much more stable than 5 and 6
Structure (SMILES): CC(C(=O)Nc1ccc2cc[nH]c2c1)c1cccc(C(=O)c2ccccc2)c1 (stereo not shown) [compound 23, 2-(3-Benzoylphenyl)-N-(1H-indol-6-yl)propanamide]
- Gli-Luc inhibition in Rh30 cells, in words ([1]; 10 µM or 20 µM, 24 h): inhibition with similar or slightly weaker potency
- inhibition of Gli1-mediated transcription (Gli-Luc), relative potency in words [4]: best among the tested analogs
- inhibitory effect in inducing Hh signal-mediated alkaline phosphatase [5]: much smaller than that of HhAntag

- time to complete consumption in mouse liver microsomes [7]: less than 1 h
- HDAC inhibition [6]: do not inhibit
Structure (SMILES): CC(C(=O)NCCc1ccc(O)cc1)c1cccc(C(=O)c2ccccc2)c1 (stereo not shown) [compound 5]

Structure (SMILES): CCCn1ccc2ccc(NC(=O)C(C)c3cccc(C(=O)c4ccccc4)c3)cc21 (stereo not shown) [compound 41, 2-(3-Benzoylphenyl)-N-(1-propyl-1H-indol-6-yl)propanamide]
- inhibition of Gli1-mediated transcription (Gli-Luc), relative potency in words [4]: did not increase potency

Structure (SMILES): CC(CNC(=O)c1cccc2[nH]ccc12)c1cccc(C(=O)c2ccccc2)c1 (stereo not shown) [compound 30, N-(2-(3-Benzoylphenyl)propyl)-1H-indole-4-carboxamide]
- inhibition of Gli1-mediated transcription (Gli-Luc), relative potency in words [4]: decreased the potency

Structure (SMILES): CC(CNC(=O)c1cc2ccccc2[nH]1)c1cccc(C(=O)c2ccccc2)c1 (stereo not shown) [compound 28, N-(2-(3-Benzoylphenyl)propyl)-1H-indole-2-carboxamide]
- inhibition of Gli1-mediated transcription (Gli-Luc), relative potency in words [4]: equipotent inhibitors
